Compound activity from PubChem BioAssay.
BB579 growth dn = reduces growth of yeast BB579 in restrictive medium; 0.51% of 140,000 active; inhibition, % at 10 µM; AID 804; S. cerevisiae BB579 growth, OD615, 48 h;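 active = inhibition above a set limit, 3 SD over the mean compound inhibition, cut at about 44% in these data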
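System: Saccharomyces cerevisiae DeaD strain BB579, replicative lifespan model yeast | Buffer or medium: Restrictive glucose-based CSMM-D medium | Times: 4 h preincubation and 48 h exposure at 30 °C | Detection: OD615 turbidity measurement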
RAM network inh = blocks the yeast RAM network | S. cerevisiae dse1pr::URA3 reporter, 5-FOA growth OD615, 2 d; analog-sensitive cbk1-as2 kinase mutant strain | 1.8% of 190,000 active | AID 868 | inhibition, % at 50 µM;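 active = inhibition above a set limit, 3 SD over mean compound inhibition, cut at about 8.4% in these data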;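 note: 0% = DMSO-only wells with no growth and 100% = 10 µM 1-NA-PP1 full growth; inhibition rescues growth on 5-FOA so higher OD means more RAM inhibition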
WT yeast gro inh = growth inhibition of WT yeast, mitochondrial fusion screen. mitochondrial fusion phenotypic screen, WT strain. 2.1% of 190,000 active. AID 1362. inhibition, % at 10 µM; in the data active = inhibition above about 58%; tested in S. cerevisiae
Measles CPE = protection of cells from measles virus | 1.5% of 140,000 active | protection (pct of control), % at 4 µM | Measles virus-infected cells, CPE protection, absorbance; in the data active = protection mostly above about 24%, no sharp cut-off; inactive = mostly below about 26%
hDAT+cocaine = modulates human dopamine transporter uptake under cocaine; Q01959; LLC-PK1 hDAT cells, [14C]-dopamine uptake with cocaine IC80; actives deviate in either direction; B-score at 10 µM; 1.3% of 110,000 active;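 active = Z score or B-score, a plate-position-corrected score, falls beyond the plate's 99.7% confidence bounds, in either direction; inactive = both scores lie inside the 99.7% bounds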;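 note: scored against the spread of the other compound wells on the same plate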
Target sequence (Q01959 whole entry, looked up): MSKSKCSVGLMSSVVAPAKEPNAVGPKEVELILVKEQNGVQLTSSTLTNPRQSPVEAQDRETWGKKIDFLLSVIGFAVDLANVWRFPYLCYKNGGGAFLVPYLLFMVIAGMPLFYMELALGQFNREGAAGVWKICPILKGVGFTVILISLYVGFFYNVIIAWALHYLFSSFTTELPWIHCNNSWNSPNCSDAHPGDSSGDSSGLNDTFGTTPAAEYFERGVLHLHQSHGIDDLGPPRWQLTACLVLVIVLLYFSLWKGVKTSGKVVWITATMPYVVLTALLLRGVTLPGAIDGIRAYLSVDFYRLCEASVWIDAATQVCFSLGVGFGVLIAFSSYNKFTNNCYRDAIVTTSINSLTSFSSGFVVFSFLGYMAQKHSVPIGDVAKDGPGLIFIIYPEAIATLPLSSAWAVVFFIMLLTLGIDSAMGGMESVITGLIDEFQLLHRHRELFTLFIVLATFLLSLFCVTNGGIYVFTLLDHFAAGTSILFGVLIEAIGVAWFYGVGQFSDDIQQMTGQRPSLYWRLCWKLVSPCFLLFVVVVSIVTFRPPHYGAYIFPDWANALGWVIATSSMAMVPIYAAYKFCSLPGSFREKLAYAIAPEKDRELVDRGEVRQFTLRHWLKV
Yeast lifespan up = extends the lifespan of yeast | 0.68% of 130,000 active | S. cerevisiae growth with nicotinamide, OD615; deaD strain in restrictive glucose medium | AID 775 | inhibition of the nicotinamide effect, % at 10 µM;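 active = inhibition above a set limit, placed 3 SD over the median of all compounds, cut at about 26% in these data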;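 note: 0% = nicotinamide-treated wells and 100% = cells grown without nicotinamide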
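Buffer or medium: CSMM-D glucose medium, restrictive; test system: modified budding yeast, DeaD strain; compound: single dose 10 µM compound, 0.25% DMSO; schedule: culture preincubation 4 h, compound exposure 48 h, both 30 °C; detection: optical density (absorbance) at 615 nm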
* hit, by the source's call; nt = no result shown. Shown are actives, neighbours in structure and some others; about 6.1% of the full set was active somewhere.

SMILES | BB579 growth dn | RAM network inh | WT yeast gro inh | Measles CPE | hDAT+cocaine | Yeast lifespan up
Cc1cc(C)cc(NC(=O)C2CCCN2/C=C/C(=O)C(F)(F)F)c1 (stereo unspecified) | 3.2 | 3.9 | -6.3 | 21.8 | nt | -3.6
O=C1c2ccccc2-n2c1nc1ccccc1c2=O | nt | 6.0 | 66.0* | nt | 0.345 | nt
O=C(NC(=S)Nc1ccc(S(=O)(=O)NC2CCCCC2)cc1)c1cccs1 | -18.3 | 4.1 | 64.3* | 45.6 | nt | -0.3
O=C1N[C@@H](Cc2cn(S(=O)(=O)c3c(F)c(F)c(F)c(F)c3F)c3ccccc23)C(=O)N[C@H]1Cc1ccccc1 | nt | nt | nt | nt | -1.35 | nt
CCNC(=S)N(CCc1c(C)[nH]c2ccc(C)cc12)Cc1cccs1 | nt | 5.3 | 71.4* | nt | nt | nt
c1ccc2c(c1)OCCOCCOCCOCCOc1ccccc1OCCOCCOCCO2 | -31.7 | 1.4 | 15.8 | 47.2* | nt | 3.4
Cc1ccc(S(=O)(=O)N2CCN(c3ccnc4cc(Cl)ccc34)CC2)cc1 | nt | -0.4 | 65.5* | nt | nt | nt
CCOC(=O)c1sc(NC(=O)c2cccnc2)c(C#N)c1C | -50.2 | 1.4 | 14.1 | 6.6 | -1.47 | 28.6*
CC(=O)Cc1nsc(NC(=O)c2ccc(-c3ccc(Cl)cc3Cl)o2)n1 | -78.4 | 4.7 | 30.6 | 11.9 | 0.139 | -5.3
O=C(O)Cn1c(CC(=O)N2CCCC2)nc2ccccc21 | -34.4 | 0.8 | 63.4* | 9.7 | -0.583 | -8.8
COc1ccc(-c2nnc(Nc3ccc(CC(N)=O)cc3)c3ccccc23)cc1 | -7.1 | 1.6 | -3.2 | 64.3* | nt | -3.6
CCOC(=O)c1c(C)oc2c1c(C=NCc1ccccn1)c(O)c1ccccc12 | -59.1 | 3.4 | 5.1 | 17.7 | -0.0303 | 31.4*
CCCCn1c(-c2csc(CC)c2)n[nH]c1=S | -40.5 | -1.0 | 67.2* | 11.3 | nt | 0.4
O=C(O)Cc1ccc(O)c(F)c1 | -49.1 | 0.1 | 2.9 | 4.6 | 1.31 | 15.3
CC(=O)Nc1cccc(-c2csc(Nc3ccccn3)n2)c1 | 6.3 | 0.1 | 9.7 | 1.6 | 2.52* | -28.1
CC1CCN(C(C)C(=O)Nc2ccccc2-c2ccccc2)CC1 (stereo unspecified) | -12.2 | 0.7 | 60.4* | 10.2 | -0.699 | -14.4
CCOc1ccc(N(CC(=O)N2CCC(Cc3ccccc3)CC2)S(C)(=O)=O)cc1 | nt | 0.8 | 15.3 | nt | nt | nt
CCC(c1nnnn1Cc1ccco1)N(CCc1ccccc1)Cc1cc2cc(C)ccc2[nH]c1=O (stereo unspecified) | nt | nt | nt | nt | 0.141 | nt
Cc1cccc(OCC(=O)NNC(=O)c2cc3ccccc3oc2=O)c1 | -18.7 | 1.8 | -5.6 | 43.4* | -0.443 | -19.8
CCc1ccc(OCC(=O)N(CC)CC)cc1 | nt | -0.2 | -25.9 | nt | nt | nt
Cc1cc2ncn(-c3ncnc4sc5c(c34)CCC(C)C5)c2cc1C (stereo unspecified) | -25.9 | -1.1 | 46.9 | 11.6 | nt | -4.7
Cc1ccc(-c2csc(NC(=O)CCCc3cccs3)n2)cc1 | -22.5 | 3.9 | 11.7 | 7.0 | nt | 0.3
CC(C)CCOC(=O)C1C(c2ccccc2)C(C(=O)O)C1c1ccccc1 (stereo unspecified) | -33.1 | 5.4 | -19.6 | 11.1 | 0.918 | 52.9
Brc1ccc2c(c1)OCCOCCOCCOCCOCCO2 | -53.5 | 0.4 | 2.0 | 4.8 | nt | 13.7
CCOc1ccccc1-c1nc(-c2ccc(NC(=O)c3ccc(Br)o3)cc2)no1 | -55.7 | 2.1 | 38.0 | 3.8 | -1.17 | -20.2
SMILES | BB579 growth dn | RAM network inh | WT yeast gro inh | Measles CPE | hDAT+cocaine | Yeast lifespan up
O=C(/C=C/c1cccc(Cl)c1)Nn1c(-c2cccs2)nc2ccccc2c1=O | -26.7 | 3.9 | -8.4 | 24.6 | nt | 2.2
Cc1cccc(-n2c(-c3csc(C)c3)n[nH]c2=S)c1 | -5.4 | 0.5 | 0.2 | 19.0 | 0.0852 | -2.5
COc1ccc(NC(=S)NNC(=O)c2cccs2)cc1 | -28.6 | 1.4 | -1.9 | 16.9* | nt | 0.3
c1ccc2c(c1)sc1nnnn12 | -25.5 | 2.8 | 66.2* | 9.1 | nt | -23.3
Cc1cc(C)nc(N2CCC(C(=O)NCC3CCCCC3)CC2)n1 | 14.3 | 0.2 | 4.7 | 32.9* | -0.0178 | -0.1
Cc1ccc(C2N(c3nccs3)C(=O)C3CCCN32)cc1 (stereo unspecified) | -35.0 | -0.1 | 2.2 | 1.5 | -0.64 | -6.7
FC(F)(F)c1cnc(Sc2nc3nccc(-c4ccc(Cl)cc4)n3n2)c(Cl)c1 | 3.0 | 3.5 | 96.1* | 24.8 | nt | -1.3
O=C(CN(Cc1ccccc1)S(=O)(=O)c1ccccc1)NC1CC1 | -1.3 | -0.5 | -2.9 | 2.9 | 0.486 | nt
O=C(Nc1ccc(S(=O)(=O)Nc2ccc(Cl)cc2)cc1)C1CCCO1 (stereo unspecified) | -72.7 | -1.4 | -0.5 | 39.6* | 0.393 | -10.2
COc1ccc(C(=O)Nc2ccc(Cl)c(S(=O)(=O)Nc3ccccc3OC)c2)cc1 | -5.6 | 4.1 | 30.4 | 7.4 | nt | -1.6
O=C1c2ccccc2-c2c1cccc2C(=O)N1CCCCCC1 | -9.7 | 0.4 | 11.7 | 1.4 | nt | 0.1
CCCCOc1ccc(C(C)NC(=O)C2CCCN(S(=O)(=O)CC)C2)cc1 (stereo unspecified) | 19.4 | 2.4 | 7.1 | 37.9* | 0.58 | -3.0
COc1ccc(-c2nnc(NC(=O)c3ccccc3C)o2)cc1 | nt | nt | 63.9* | nt | 0.0485 | nt
CCOC(=O)C(NC=O)(NC(C)(C)C)C(=O)OCC | -4.2 | 0.7 | -19.9 | 3.3 | 0.869 | -10.2
O=C(O)c1ccccc1/C=N/N1CCN(C2c3ccccc3-c3ccccc32)CC1 | nt | 1.6 | -2.4 | nt | nt | nt
CSc1ccc(/C=C/C(=O)c2ccc(NC(=O)C(C)C)cc2)cc1 | -3.0 | 10.3* | 24.6 | 4.4 | 1.59 | -7.0
Cc1ccc(C(C)(C)C)c(OCCOCCN2CCCC2)c1 | 1.5 | 1.2 | 8.8 | 4.6 | nt | 0.8
O=S(=O)(NCc1cccnc1)c1ccccc1 | -6.0 | 0.9 | 13.0 | 6.5 | 0.291 | 2.0
CC(=O)CCN1CCOCC1 | 18.8 | -0.5 | -6.3 | 93.8* | -0.497 | -9.8
Clc1cccc(/C(Cc2nc3ccccc3[nH]2)=N\Nc2ccccc2)c1 | -27.5 | 3.9 | 67.7 | 19.2 | nt | 1.9
COc1ccc(S(=O)(=O)N2c3ccccc3OCC2C(C)(C)C)cc1 (stereo unspecified) | nt | 3.7 | 77.0* | nt | nt | nt
CCOC(=O)Cc1nnc(NC(=O)COc2ccc(C)cc2)s1 | -108.1 | 2.7 | 3.0 | 5.8 | 0.424 | -6.9
O=[N+]([O-])c1ccc(OCCN2CCNCC2)cc1 | nt | 3.0 | -0.5 | nt | nt | nt
O=C(Cc1cccs1)NC1(C(=O)NC2CCCC2)CCCCC1 | -54.7 | 1.1 | -4.0 | 9.1 | nt | 4.1
CCC(=O)OCCNc1cc(Sc2nc3ccccc3s2)c2nonc2c1[N+](=O)[O-] | -30.1 | 2.7 | 94.7* | 4.7 | -0.933 | 32.3*
Nc1ccc(Sc2cnn(-c3ccccc3)c(=O)c2Cl)cc1 | -21.4 | 3.3 | -3.5 | 5.8 | 2.01 | -9.7
O=C(CSc1n[nH]c(=O)[nH]c1=O)N/N=C/c1ccccc1 | -12.4 | 2.8 | 11.6 | 4.8 | nt | 6.3
